According to article PMC6568325 (ACS chemical biology, 2018):

What was measured:
CjMTAN [1] = biological target: T1, CjMTAN (Campylobacter jejuni subsp. jejuni, UniProt Z9IB28FKP7); test: CjMTAN inhibition by transition-state analogues; assay type: biochemical; settings: for Ki: from initial rates, MTA 1 mM, 25 °C, pH 7.4
CjMTAN [2] = biological target: T1, CjMTAN; test: CjMTAN substrate specificity, steady-state kinetics; assay type: biochemical; settings: 25 °C; for Km / kcat: substrate of CjMTAN, 50 mM Hepes-KOH pH 7.4; for h (Hill coefficient): substrate saturation, sigmoidal fit, pH 7.4
Summary of the method: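 Recombinant N-terminally His6-tagged CjMTAN from strain 81-176, expressed in E. coli and Ni-NTA purified. Substrate varied from 1 to 100 µM, with stock concentrations set by A260. Reaction contained 1 U xanthine oxidase to convert released adenine to 2,8-dihydroxyadenine, read at 305 nm (15.5 mM–1 cm–1). Started with 50 nM enzyme and followed up to 5 min. Initial rates in duplicate or triplicate, fitted to Michaelis-Menten and/or allosteric sigmoidal equations.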

C. jejuni [3] = test: C. jejuni growth IC50 in liquid culture media; assay type: cell-based; settings: Campylobacter jejuni, 16.4 h, read-out: IC50 C. jejuni growth
C. jejuni [4] = test: C. jejuni growth IC50 on Mueller-Hinton agar; assay type: cell-based; settings: Campylobacter jejuni, 144 h, read-out: IC50 C. jejuni growth

## CCCCSC[C@H]1CN(Cc2c[nH]c3c(N)ncnc23)C[C@@H]1O [BTDIA, BuS-DADMe-ImmA]
CjMTAN [1]; CjMTAN
  slow-onset inhibition: slow-onset tight-binding inhibitors
CjMTAN [1]
  Ki: 0.0041 ± 0.001 µM

## Nc1ncnc2c(CN3C[C@H](CO)[C@@H](O)C3)c[nH]c12 [DIA]
CjMTAN [1]; MTDIA 2.9 nM vs DIA 2.7 μM
  fold difference in affinity between MTDIA and DIA: ~1000 fold
CjMTAN [1]
  Ki: 2.61 ± 0.332 µM

## Nc1ncnc2c(CN3CC(O)C(CSc4ccccc4)C3)c[nH]c12 (centres unmarked) [PhTDIA]
CjMTAN [1]
  Ki: 0.0053 ± 0.0003 µM

## Nc1ncnc2c1ncn2[C@@H]1O[C@H](CO)[C@@H](O)[C@H]1O [adenosine]
CjMTAN [2]
  Km: 7.5 ± 0.6 µM
  kcat: 0.30 ± 0.01 s⁻¹

## Nc1ncnc2c(CN3CC(O)C(CSc4ccc(Cl)cc4)C3)c[nH]c12 (centres unmarked) [pCPTDIA]
CjMTAN [1]
  Ki: 0.0048 ± 0.0003 µM

## CSC[C@H]1N[C@@H](c2c[nH]c3c(N)ncnc23)[C@H](O)[C@@H]1O [MTIA]
CjMTAN [1]
  Ki: 0.0323 ± 0.0034 µM

## CNC(C)C1CCC(N)C(OC2C(N)CC(N)C(OC3OCC(C)(O)C(NC)C3O)C2O)O1 (centres unmarked) [Gentamicin]
C. jejuni [3]
  IC50: 2.1 ± 0.1 µM
C. jejuni [4]
  IC50: 0.39 ± 0.06 µM

## C[C@H]1O[C@@H](n2cnc3c(N)ncnc32)[C@H](O)[C@@H]1O [5′-deoxyadenosine]
CjMTAN [2]
  Km: 21.4 ± 1.3 µM
  kcat: 0.92 ± 0.02 s⁻¹
  h (Hill coefficient): 1.8 ± 0.2

## 5′-deoxy-5′-Pro-DADMe-ImmA [PDIA]
CjMTAN [1]
  Ki: 0.0051 ± 0.0006 µM

## CSC[C@H]1O[C@@H](n2ccc3c(N)ncnc32)[C@H](O)[C@@H]1O [MTT]
CjMTAN [1]
  Ki: 22.1 ± 6.08 µM

## Nc1ncnc2c1ncn2[C@@H]1O[C@H](CSCC[C@H](N)C(=O)O)[C@@H](O)[C@H]1O [S-5′-Adenosyl-L-homocysteine, S-5′-adenosyl-L-homocysteine]
CjMTAN [2]
  Km: 12.2 ± 1.5 µM
  kcat: 0.55 ± 0.03 s⁻¹
  h (Hill coefficient): 2.6 ± 0.7

## Nc1ncnc2c1ncn2[C@@H]1O[C@H](CCC(=O)c2cccc(C(=O)O)c2)[C@@H](O)[C@H]1O [6-amino-6-deoxyfutalosine]
CjMTAN [2]
  Km: 3.5 ± 0.4 µM
  kcat: 0.27 ± 0.01 s⁻¹

## 5′-methylthioadenosine
CjMTAN [2]
  Km: 7.1 ± 0.7 µM
  kcat: 0.80 ± 0.02 s⁻¹
